Screens deposited in PubChem BioAssay by The Scripps Research Institute Molecular Screening Center.
PRMT1 inh: blocks human protein arginine methyltransferase 1; Q99873; recombinant PRMT1, activity-based probe fluorescence polarization; inhibition, % at 2.79 µM; 1.3% of 370,000 active; AID 652257;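 active means inhibition above about 21% made by adding two undisclosed values, limit read from the data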
Target sequence (Q99873 whole entry, looked up): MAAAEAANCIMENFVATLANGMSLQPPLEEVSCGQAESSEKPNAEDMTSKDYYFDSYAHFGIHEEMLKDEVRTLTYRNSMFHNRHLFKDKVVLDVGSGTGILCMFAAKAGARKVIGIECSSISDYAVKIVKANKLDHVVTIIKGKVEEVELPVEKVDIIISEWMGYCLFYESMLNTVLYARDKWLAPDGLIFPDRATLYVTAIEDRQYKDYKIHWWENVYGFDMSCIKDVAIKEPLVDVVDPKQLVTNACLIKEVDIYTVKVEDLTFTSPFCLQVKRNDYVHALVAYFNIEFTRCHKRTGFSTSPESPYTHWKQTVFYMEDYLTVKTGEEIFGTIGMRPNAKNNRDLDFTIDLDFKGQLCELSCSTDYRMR
ABHD4 inh: inhibitors of mouse ABHD4 | Q8VD66 | purified mABHD4, FP-Rh probe fluorescence polarization | inhibition, % at 8.92 µM | 0.54% of 370,000 active | AID 720543;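 active means inhibition exceeding the mean over every tested compound plus 3 SD, cut at about 30% in these data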;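 further: 0% = plate median of compound wells and 100% = S159A mutant with DMSO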
Target sequence (Q8VD66 whole entry, looked up): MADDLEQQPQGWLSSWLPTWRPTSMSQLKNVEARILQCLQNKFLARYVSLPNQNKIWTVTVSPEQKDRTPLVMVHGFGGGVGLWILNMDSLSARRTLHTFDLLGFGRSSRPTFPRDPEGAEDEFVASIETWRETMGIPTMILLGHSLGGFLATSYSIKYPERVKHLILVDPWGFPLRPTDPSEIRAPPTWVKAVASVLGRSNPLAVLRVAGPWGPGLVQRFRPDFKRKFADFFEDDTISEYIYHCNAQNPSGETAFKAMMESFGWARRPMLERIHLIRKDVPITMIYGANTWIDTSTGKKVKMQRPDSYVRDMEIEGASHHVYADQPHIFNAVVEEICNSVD
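system = mouse ABHD4 enzyme, wild type | medium = HEPES pH 7.0, NaCl, Pluronic buffer | also added = FP-Rh probe | incubation = Enzyme–compound pre-incubation 45 min, then probe 60 min, both 25 °C | technique = fluorescence polarization, excitation 525 nm, emission 598 nm, BODIPY TMR filters | controls = S159A mutant high control, sample median low control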
rCAG RNA binder: molecules binding r(CAG) RNA repeats; 1.3% of 370,000 active; r(CAG) RNA repeat, TO-PRO-1 dye displacement fluorescence; inhibition, % at 3 µM;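 active means inhibition above the plate cutoff, the mean of all test compounds on that plate plus 3 SD, cut at about 35% in these data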;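 further: 0% = DMSO alone and 100% = 100 µM mitoxantrone as full dye displacement; higher means more dye released from RNA so lower well fluorescence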
SIAE primary: blocks human sialic acid acetylesterase. Q9HAT2. SIAE FP-Rh probe binding, fluorescence polarization. inhibition, % at 9.66 µM. 0.69% of 370,000 active. AID 1053197;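 active means inhibition above a cutoff: mean of compounds within the control limits plus 3 SD of those, cut at about 17% in these data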;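 further: 0% = plate median of compound wells and 100% = probe without SIAE protein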
TCR-CD3 inh: blocks the human TCR-CD3 interaction | TAMRA-labeled TCR probe fluorescence, biochemical | inhibition, % at 9.4 µM | 0.37% of 360,000 active | AID 651800; in the data active means inhibition above about 19%;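 further: recombinant mutant TCR 2C K166C tagged with TAMRA read by polarization; 0% = receptor in buffer alone and 100% = receptor with positive control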
rCAG bind conf: r(CAG) RNA repeat binding, confirmation. shares compounds with rCAG RNA binder. TO-PRO-1 dye displacement fluorescence. inhibition, % at 3 µM. 70% of 4,300 active;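 active means inhibition above a per-plate cutoff, the mean inhibition of sample wells plus 3 SD, cut at about 35% in these data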;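 further: loss of TO-PRO-1 fluorescence as compound displaces dye from 1x1 AA loop RNA; 0% = DMSO only wells and 100% = 100 µM mitoxantrone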
DNA CAG counter: DNA CAG dye complex inhibition counter-screen. shares compounds with rCAG RNA binder. d(CAG) DNA oligo TO-PRO-1 dye displacement, fluorescence. inhibition, % at 3 µM. 94% of 4,300 active. AID 652068;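 active means inhibition above its plate's cutoff, the mean test-well inhibition plus 3 SD, cut at about 4.8% in these data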;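 further: 0% = DNA dye mix with DMSO and 100% = 100 µM mitoxantrone; hits displace the dye from DNA and so lower well fluorescence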
* = called active by the depositor; / = no result shown. Hits are enriched below; roughly 3.3% of the tested compounds scored in any of these assays.

SMILES	PRMT1 inh	ABHD4 inh	rCAG RNA binder	SIAE primary	TCR-CD3 inh	rCAG bind conf	DNA CAG counter
COC(CNC(=O)[C@H](Cc1c[nH]c2ccccc12)NC1(C(=O)NCc2ccccc2)CCCCC1)OC	2.7	-0.4	/	11.2	/	/	/
O=C(CSc1nc2ccccc2nc1N1CCCCC1)NCc1ccc(Cl)cc1Cl	-4.2	-1.1	5.6	-1.9	/	/	/
C#CCNC(=O)c1csc([C@@H]2O[C@H](CO)[C@@H](O)[C@H]2O)n1	-3.2	2.1	1.6	5.9	1.1	/	/
O=C(Nc1cc(Cl)ccc1O)c1cc(-c2ccco2)on1	14.8	-34.5	45.6*	-14.7	0.9	17.8	11.9*
O=C(O)c1cccc(Nc2nc3ccccc3nc2NS(=O)(=O)c2ccccc2)c1	0.2	4.2	36.4*	2.9	-3.2	38.6*	11.6*
Cc1cc(C)n2c(SC/C(O)=C(\C#N)c3nc4ccccc4[nH]3)nnc2n1	4.1	19.7	37.2*	4.6	13.3	37.5*	17.2*
CN(CCc1ccccn1)C(=O)c1cc2ccccn2n1	-0.3	0.4	3.6	-3.1	/	/	/
O=C(CSc1nnc(-c2ccccc2)n1-c1ccc(Cl)cc1)NN=Cc1c[nH]c2ccccc12	1.4	-1.2	10.5	0.7	/	/	/
CC1=C(C(=O)N(C)C)CC(CC(=O)NCC2CCCCC2)C(=O)N1Cc1ccccc1 (stereo unspecified)	-2.2	-0.5	-0.7	0.1	1.7	/	/
O=C(Nc1ccc(Cl)cc1)Nc1ccccc1NS(=O)(=O)c1cccs1	3.0	-35.0	42.8*	-7.8	-1.4	39.0*	10.4*
COc1ccc(C2NC(=O)CCC2[N+](=O)[O-])cc1OC (stereo unspecified)	-2.0	2.8	0.9	3.6	3.7	/	/
CCc1ccc(NC(=S)N(Cc2ccc(Cl)cc2)Cc2ccc(C(=O)O)cc2)cc1	0.8	-7.3	68.5*	-0.2	0.2	61.5*	23.3*
C[C@H]1COc2cc(N3CCCC3)ccc2S(=O)(=O)N1	0.3	-4.7	1.1	-0.3	-1.5	/	/
CCOC(=O)c1c(-c2ccc(-c3ccccc3)cc2)csc1NC(=O)C1C2CCC(O2)C1C(=O)O (stereo unspecified)	13.1	-1.5	50.9*	-6.2	1.9	67.4*	26.5*
Cc1ccc(C)c(NC(=O)c2ccc(CS(=O)(=O)Cc3ccccc3C)o2)c1	-0.5	-4.0	2.4	3.0	/	/	/
O=C(Nc1ccccc1)n1ccc2ccc(-c3ccc4cc[nH]c4c3)cc21	5.3	-21.2	28.1	-10.0	/	/	/
S=c1[nH]nc(Cc2sc(-c3ccccc3)nc2-c2ccccc2)o1	17.9	-14.4	61.3*	-2.6	-0.8	47.3*	16.7*
COc1cc(C)c(C(=O)Oc2cc(C)c(C(=O)O)c(O)c2C)c(OC)c1C	-3.8	-16.6	51.8*	-3.8	-0.7	54.8*	16.9*
O=C(Nc1ccccc1Br)c1cc[n+]([O-])cc1	-1.2	-9.7	1.4	4.3	-4.5	/	/
CC(=O)Nc1ccc(S(=O)(=O)Nc2ccc(S(=O)(=O)Nc3nccs3)cc2)cc1	-0.5	-12.1	0.5	-5.7	1.9	/	/
O=C(O)c1c2c(nc3ccc(S(=O)(=O)N4CCC(C(=O)NCc5ccccc5Cl)CC4)cc13)CCCC2	7.8	-0.5	39.3*	4.6	2.0	36.5*	9.5*
COC(=O)C1CN(CC(C)C)CCS(=O)(=O)N1Cc1ccc(Cl)cc1 (stereo unspecified)	-5.9	-1.2	-1.0	3.4	/	/	/
COc1ccc2c(c1)C1C=CCC1C(c1cc3c(cc1Br)OCO3)N2 (stereo unspecified)	5.6	8.1	12.4	5.0	1.9	/	/
Cc1nn(-c2ccc(F)cc2)c(Cl)c1/C=C(/CC(=O)O)c1nc2ccccc2s1	-2.3	-10.3	50.9*	1.2	2.1	42.8*	12.8*
COc1cc(CCc2ccccc2)c(C(=O)O)c(O)c1C/C=C(/C)CCC=C(C)C	3.5	-123.7	93.5*	-11.5	0.3	82.0*	46.7*
SMILES	PRMT1 inh	ABHD4 inh	rCAG RNA binder	SIAE primary	TCR-CD3 inh	rCAG bind conf	DNA CAG counter
O=c1[nH]c(/C=C/c2ccccc2Cl)c([N+](=O)[O-])c(=O)[nH]1	8.7	-8.9	6.8	-5.5	-7.5	/	/
C=CCN(CC#CC1=CCCCC1)Cc1ccc(OC)cc1OC	-1.6	1.1	-2.5	3.5	/	/	/
COc1ccc(NS(=O)(=O)c2cccc(C(=O)NNC(=O)c3cc(C)oc3C)c2)cc1	-0.4	1.0	5.4	-0.8	2.9	/	/
CCOC(=O)C1=C(C)N=c2s/c(=C\c3ccc(C(=O)O)cc3)c(=O)n2C1c1ccc(F)cc1 (stereo unspecified)	12.6	0.6	6.4	-1.1	-6.1	/	/
COCCN(CCOC)Cc1c(O)ccc2c1O/C(=C\c1ccc(C)o1)C2=O	18.9	14.6	36.0*	8.0	6.5	-0.4	-1.4
COc1cccc(Cn2cc(COC(=O)NCCc3ccccc3)nn2)c1	-1.7	1.1	-2.5	-2.5	/	/	/
COc1cccc(CCNS(=O)(=O)c2c(C)n[nH]c2C)c1	-2.6	5.4	1.8	-8.1	/	/	/
Cc1cc(Nc2ccc(Br)cc2)nc(-c2ccccc2O)n1	-5.2	-14.9	38.0*	-24.5	-9.5	16.3	3.6
CCOc1ccc(Br)cc1S(=O)(=O)Nc1ccc(Cl)c(S(=O)(=O)N(C)C)c1	-0.6	14.1	35.8*	-1.5	-1.9	33.9	9.0*
COc1ccc2ccccc2c1C=Nn1c(-c2cc(-c3ccccc3)n[nH]2)n[nH]c1=S	11.0	5.7	69.5*	3.1	/	58.3*	27.5*
CCc1ccc(-n2c(=S)sc3c(=O)n(-c4ccccc4C)c(SCC(=O)O)nc32)cc1	2.0	-5.0	41.2*	-0.9	10.3	43.8*	12.7*
CCOc1cc(/C=N/NC(=O)C(N)=O)cc(Br)c1O	-1.5	-0.5	36.3*	1.6	3.9	1.0	0.0
COC(=O)c1cn(-c2ccc3c(c2)[C@]2(CC(=O)N(C)C2c2ccccc2)C(=O)N3CC(C)C)nn1 (stereo partly specified)	-1.5	1.1	1.7	6.7	/	/	/
COc1ccc(-c2nnc(NC(=O)c3ccc(S(=O)(=O)N4COCC4(C)C)cc3)o2)cc1	4.5	-15.9	46.4*	0.5	6.6	54.3*	15.3*
O=C(CSc1nc2ccccc2n1Cc1ccccc1Cl)NN=C/C(Br)=C/c1ccccc1	2.1	-5.7	7.1	-8.6	/	/	/
CCS(=O)(=O)c1ncc(Cl)c(C(=O)Nc2ccc(C)cc2)n1	3.0	1.2	-3.2	-2.2	4.0	/	/
S=c1[nH]nc(-c2cc(-c3ccccc3)n[nH]2)n1/N=C/c1cccc2ccccc12	17.2	1.5	78.6*	4.7	/	78.4*	40.3*
CCOc1cccc(CNCCO)c1OCc1ccc(Cl)cc1Cl	-2.6	4.5	2.2	-1.1	-5.6	/	/
C[C@H](O)[C@@H]1CN2CCc3ccc(N4CCOCC4)cc3[C@@H]2C[C@@H]1N(C)C(=O)c1ccccc1F	2.0	-0.1	2.7	1.1	/	/	/
